The record followed here is PMC3372638 (Journal of Molecular Biology, 2012).

Residue numbers refer to the chain shown, from its start.

In data set [1] the target is T1, HsP5CDH (Homo sapiens, UniProt P30038).
T1 sequence (P30038 18-563): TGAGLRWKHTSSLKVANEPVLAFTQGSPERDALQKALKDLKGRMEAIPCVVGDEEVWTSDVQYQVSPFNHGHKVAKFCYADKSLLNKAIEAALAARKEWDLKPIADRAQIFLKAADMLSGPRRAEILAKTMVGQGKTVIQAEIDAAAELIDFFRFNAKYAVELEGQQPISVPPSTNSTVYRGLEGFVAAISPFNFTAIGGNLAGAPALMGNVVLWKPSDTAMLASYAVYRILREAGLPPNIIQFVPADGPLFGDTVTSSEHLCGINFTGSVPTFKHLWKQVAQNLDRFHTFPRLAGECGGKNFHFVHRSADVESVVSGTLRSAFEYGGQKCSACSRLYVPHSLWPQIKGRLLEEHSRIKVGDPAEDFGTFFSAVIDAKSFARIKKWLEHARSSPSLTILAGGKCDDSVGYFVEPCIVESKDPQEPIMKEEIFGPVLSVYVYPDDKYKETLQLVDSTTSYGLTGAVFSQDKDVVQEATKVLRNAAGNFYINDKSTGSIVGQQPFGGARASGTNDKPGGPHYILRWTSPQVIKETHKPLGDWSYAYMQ
The data set is described as follows: isothermal titration calorimetry. The class given is binding. Put shortly:
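His-tagged human P5CDH was expressed in E. coli BL21(DE3)pLysS and purified by Ni2+-affinity then anion exchange. It was dialysed into 50 mM Tris, 50 mM NaCl, 0.5 mM THP, 0.5 mM EDTA, 5 % glycerol, pH 8.0, with NAD+ dissolved in the dialysate and pH-matched. Run at 25 °C: 20 μl NAD+ injections every 240 s, 250 rpm, 4 μl pre-injection discarded. Three titrations (30, 34, 47 μM protein) were fitted globally to a single-site model.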
For orientation: ITC needs no label: the signal is the heat of the interaction.

Data set [2] deals with T2, HsP5CDH (Homo sapiens, UniProt P30038, S352A).
T2 sequence (P30038 18-563 S352A): T1 sequence (P30038 18-563) with S335A
The data set is described as follows: isothermal titration calorimetry. The class given is binding. The procedure, abridged: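 Site-directed S352A mutant of His-tagged human P5CDH was expressed in E. coli BL21(DE3)pLysS and purified by Ni2+-affinity and anion exchange. It was dialysed into 50 mM Tris, 50 mM NaCl, 0.5 mM THP, 0.5 mM EDTA, 5 % glycerol, pH 8.0, with NAD+ in the dialysate and pH-matched. Titrated at 25 °C: 20 μl injections at 240-s intervals, 250 rpm, 4 μl pre-injection discarded. Fitted to a single-site binding model.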

The data set “AUC” concerns the molecule itself. The data set is described as follows: AUC.
The data set “crystal structure” concerns the molecule itself. The data set is described as follows: crystal structure.

With `NC(=O)c1ccc[n+]([C@@H]2O[C@H](COP(=O)(O)OP(=O)(O)OC[C@H]3O[C@@H](n4cnc5c(N)ncnc54)[C@H](O)[C@@H]3O)[C@@H](O)[C@H]2O)c1` [NAD^+], the Kd (usually the free concentration of one partner at which half of the binding sites on the other are occupied at equilibrium, for simple one-to-one binding) was 15 µM at HsP5CDH [1] and 10 µM at HsP5CDH [2].

B1: human Δ1-pyrroline-5-carboxylate dehydrogenase (enzyme, UniProt P30038-1 18-563, looked up)
chain: T1 sequence (P30038 18-563)
Turning to B1, the stoichiometry N (usually the number of molecules, sites or subunits per partner or assembly) in the data set “AUC” was found to be 2.

B2: human Δ1-pyrroline-5-carboxylate dehydrogenase with Ser352 mutated to Ala (enzyme, UniProt P30038-1 18-563, looked up)
chain: T1 sequence (P30038 18-563) with S335A
B2: the binding result in the data set “crystal structure” was “binds”.

B3: human Δ1-pyrroline-5-carboxylate dehydrogenase with Ser352 mutated to Leu (enzyme, UniProt P30038-1 18-563, looked up)
chain: T1 sequence (P30038 18-563) with S335L
For B3, the binding result in the data set “crystal structure” was “binds”.
